Experimental data reported in ChEMBL document CHEMBL1128222, “Novel inhibitors for multidrug resistance: 1,3,5-triazacycloheptanes” (J Med Chem, 1995).

Legend:
P388/S = assay: Evaluation of inhibitory activity and cisplatin against drug sensitive P388 cells (P388/S) cells; type: functional, cell-based, Mus musculus; conditions: p388/s
How it was run: (§1)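 P388/S or P388/ADR cells at 10^5 cells/mL in RPMI-1640/10% FCS medium. They receive graded adriamycin, mitomycin C or cisplatin, alone or together with 2.5 μM modulator, for 48 h (DMSO final 0.25%). Growth is read by MTT and the antitumor-drug IC50 is reported.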

P388/ADR = assay: Evaluation of inhibitory activity and cisplatin against multidrug resistant P388 cells (P388/ADR) cells; type: functional, cell-based, Mus musculus; how it was run: as §1

Substance: 1,5-Bis-(4-chloro-benzyl)-4-methylsulfanyl-1,5,6,7-tetrahydro-[1,3,5]triazepin-2-one; compound with cisplatin
- IC50 (P388/S): 72 nM
- IC50 (P388/ADR): 51 nM
